Values joined by “and” are separate entries in the source; they are usually repeats but may differ in a detail not shown here. Equal values may be shown once.
Test system: U2OS
Test: Multiplex assay against U2OS
Type: toxicity, cell-based
Conditions: human
How it was run: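 Live cells carried four stains from seeding: Hoechst33342, BioTracker Green Microtubule Cytoskeleton Dye, MitoTracker Red and Annexin V Alexa Fluor 680. They were imaged on a CQ1 microscope at 37°C and 5% CO2 after compound addition. Using CellPathfinder machine-learning gating, cells were split into Hoechst high-intensity objects or normal cells, normal cells into healthy, pyknosed or fragmented nuclei, and pyknosed cells into mitotic or apoptotic; tubulin, mitochondrial-mass and membrane-permeability phenotypes are per cents of healthy-nucleus cells.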

[1] = 12 h, 1 µM, compound concentration 1 uM
[2] = 12 h, 10 µM, compound concentration 10 uM
[3] = 24 h, 1 µM, compound concentration 1 uM
[4] = 24 h, 10 µM, compound concentration 10 uM
[5] = 48 h, 1 µM, compound concentration 1 uM
[6] = 48 h, 10 µM, compound concentration 10 uM

Cc1[nH]nc2ccc(-c3cncc(OCC(N)Cc4c[nH]c5ccccc45)c3)cc12 (stereo not drawn)
Population Apoptotic (%) [1]: 44.72% and 48.45% | Population Fragmented Nuclei (%) [1]: 8.59% and 11.33% | Population Healthy Nuclei (%) [1]: 46.81% and 24% | Population Hoechst High Intensity Objects (%) [1]: 0% | Population Membrane Permeable-Phenotype (%) [1]: 2.37% and 0% | Population Mitotic Cells (%) [1]: 55.28% and 51.55% | Population Normal (%) [1]: 100% | Population Pyknosed Nuclei (%) [1]: 44.6% and 64.67% | Population Tubulin-Different-Phenotype (%) [1]: 4.73% and 0% | Total Cell Count [1]: 361 and 150 | Population Apoptotic (%) [2]: 65.77% and 68.92% | Population Fragmented Nuclei (%) [2]: 11.37% and 8.4% | Population Healthy Nuclei (%) [2]: 2.49% and 6.87% | Population Hoechst High Intensity Objects (%) [2]: 0% | Population Membrane Permeable-Phenotype (%) [2]: 0% and 22.22% | Population Mitochondria Different-Phenotype (%) [2]: 35.71% and 55.56% | Population Mitotic Cells (%) [2]: 34.23% and 31.08% | Population Normal (%) [2]: 100% | Population Pyknosed Nuclei (%) [2]: 86.15% and 84.73% | Population Tubulin-Different-Phenotype (%) [2]: 42.86% and 33.33% | Total Cell Count [2]: 563 and 262 | Population Apoptotic (%) [3]: 64.71% and 80.2% | Population Fragmented Nuclei (%) [3]: 9.73% and 13.51% | Population Healthy Nuclei (%) [3]: 38.6% and 18.24% | Population Hoechst High Intensity Objects (%) [3]: 0% | Population Membrane Permeable-Phenotype (%) [3]: 3.15% and 3.7% | Population Mitotic Cells (%) [3]: 35.29% and 19.8% | Population Normal (%) [3]: 100% | Population Pyknosed Nuclei (%) [3]: 51.67% and 68.24% | Population Tubulin-Different-Phenotype (%) [3]: 2.36% and 7.41% | Total Cell Count [3]: 329 and 148 | Population Apoptotic (%) [4]: 93.93% and 93.15% | Population Fragmented Nuclei (%) [4]: 7.63% and 5.95% | Population Healthy Nuclei (%) [4]: 4.33% and 7.14% | Population Hoechst High Intensity Objects (%) [4]: 0% | Population Mitochondria Different-Phenotype (%) [4]: 17.65% and 50% | Population Mitotic Cells (%) [4]: 6.07% and 6.85% | Population Normal (%) [4]: 100% | Population Pyknosed Nuclei (%) [4]: 88.04% and 86.9% | Population Tubulin-Different-Phenotype (%) [4]: 35.29% and 16.67% | Total Cell Count [4]: 393 and 168 | Population Apoptotic (%) [5]: 73.68% and 85.57% | Population Fragmented Nuclei (%) [5]: 8.46% and 13.19% | Population Healthy Nuclei (%) [5]: 34.14% and 19.44% | Population Hoechst High Intensity Objects (%) [5]: 0% | Population Mitochondria Different-Phenotype (%) [5]: 1.77% and 10.71% | Population Mitotic Cells (%) [5]: 26.32% and 14.43% | Population Normal (%) [5]: 100% | Population Pyknosed Nuclei (%) [5]: 57.4% and 67.36% | Population Tubulin-Different-Phenotype (%) [5]: 5.31% and 0% | Total Cell Count [5]: 331 and 144 | Population Apoptotic (%) [6]: 96.14% and 98.84% | Population Fragmented Nuclei (%) [6]: 9.73% and 10.67% | Population Healthy Nuclei (%) [6]: 29.2% and 32% | Population Hoechst High Intensity Objects (%) [6]: 0% | Population Membrane Permeable-Phenotype (%) [6]: 12.12% and 29.17% | Population Mitochondria Different-Phenotype (%) [6]: 23.23% and 35.42% | Population Mitotic Cells (%) [6]: 3.86% and 1.16% | Population Normal (%) [6]: 100% | Population Pyknosed Nuclei (%) [6]: 61.06% and 57.33% | Population Tubulin-Different-Phenotype (%) [6]: 14.14% and 16.67% | Total Cell Count [6]: 339 and 150

CN(C)C/C=C/C(=O)Nc1ccc(C(=O)N2CCCC(Nc3ncc(Cl)c(-c4c[nH]c5ccccc45)n3)C2)cc1 (stereo not drawn)
Population Apoptotic (%) [1]: 77% and 83% | Population Fragmented Nuclei (%) [1]: 31% and 18% | Population Healthy Nuclei (%) [1]: 60% and 77% | Population Hoechst High Intensity Objects (%) [1]: 2% and 0% | Population Membrane Permeable-Phenotype (%) [1]: 5% and 6% | Population Mitochondria Different-Phenotype (%) [1]: 3% and 5% | Population Mitotic Cells (%) [1]: 22% and 16% | Population Normal (%) [1]: 97% and 99% | Population Pyknosed Nuclei (%) [1]: 8% and 4% | Population Tubulin-Different-Phenotype (%) [1]: 4% and 8% | Total Cell Count [1]: 228 and 139 | Population Apoptotic (%) [2]: 80% and 75% | Population Fragmented Nuclei (%) [2]: 31% and 25% | Population Healthy Nuclei (%) [2]: 47% and 54% | Population Hoechst High Intensity Objects (%) [2]: 5% and 2% | Population Membrane Permeable-Phenotype (%) [2]: 33% and 23% | Population Mitochondria Different-Phenotype (%) [2]: 40% and 42% | Population Mitotic Cells (%) [2]: 20% and 25% | Population Normal (%) [2]: 94% and 97% | Population Pyknosed Nuclei (%) [2]: 20% | Population Tubulin-Different-Phenotype (%) [2]: 49% and 37% | Total Cell Count [2]: 233 and 121 | Population Apoptotic (%) [3]: 93% and 100% | Population Fragmented Nuclei (%) [3]: 34% and 21% | Population Healthy Nuclei (%) [3]: 53% and 67% | Population Hoechst High Intensity Objects (%) [3]: 2% and 0% | Population Membrane Permeable-Phenotype (%) [3]: 7% and 8% | Population Mitochondria Different-Phenotype (%) [3]: 2% | Population Mitotic Cells (%) [3]: 6% and 0% | Population Normal (%) [3]: 97% and 99% | Population Pyknosed Nuclei (%) [3]: 11% | Population Tubulin-Different-Phenotype (%) [3]: 6% and 5% | Total Cell Count [3]: 271 and 164 | Population Apoptotic (%) [4]: 87% and 97% | Population Fragmented Nuclei (%) [4]: 39% and 31% | Population Healthy Nuclei (%) [4]: 35% | Population Hoechst High Intensity Objects (%) [4]: 9% and 5% | Population Membrane Permeable-Phenotype (%) [4]: 22% and 21% | Population Mitochondria Different-Phenotype (%) [4]: 33% and 28% | Population Mitotic Cells (%) [4]: 12% and 2% | Population Normal (%) [4]: 90% and 94% | Population Pyknosed Nuclei (%) [4]: 25% and 32% | Population Tubulin-Different-Phenotype (%) [4]: 29% and 17% | Total Cell Count [4]: 239 and 135 | Population Apoptotic (%) [5]: 94% and 96% | Population Fragmented Nuclei (%) [5]: 29% and 10% | Population Healthy Nuclei (%) [5]: 60% and 77% | Population Hoechst High Intensity Objects (%) [5]: 3% | Population Membrane Permeable-Phenotype (%) [5]: 10% and 3% | Population Mitochondria Different-Phenotype (%) [5]: 3% | Population Mitotic Cells (%) [5]: 5% and 3% | Population Normal (%) [5]: 96% | Population Pyknosed Nuclei (%) [5]: 10% and 12% | Population Tubulin-Different-Phenotype (%) [5]: 5% and 3% | Total Cell Count [5]: 339 and 221 | Population Apoptotic (%) [6]: 100% | Population Fragmented Nuclei (%) [6]: 50% | Population Healthy Nuclei (%) [6]: 17% and 18% | Population Hoechst High Intensity Objects (%) [6]: 15% and 9% | Population Membrane Permeable-Phenotype (%) [6]: 47% and 26% | Population Mitochondria Different-Phenotype (%) [6]: 27% and 19% | Population Mitotic Cells (%) [6]: 0% | Population Normal (%) [6]: 84% and 90% | Population Pyknosed Nuclei (%) [6]: 32% and 31% | Population Tubulin-Different-Phenotype (%) [6]: 38% and 23% | Total Cell Count [6]: 251 and 157

Source: ChEMBL document CHEMBL5724801, “EUbOPEN Chemogenomics Library - Multiplex” (2024)
